Assay results published in ChEMBL document CHEMBL2311419, “Discovery of coumarin-dihydropyridine hybrids as bone anabolic agents” (J Med Chem, 2013).
pEC50: −log10 of the molar value. Activity calls are given as the source filed them. The calls are words filed in the database; no cut-off is given here.

Tests used:
[1] = organism: Mus musculus; assay: Stimulation of alkaline phosphatase activity in mouse calvarial osteoblasts at 1 pM to 1 uM after 48 hrs by spectrophotometric analysis
Outline: (§1)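 Calvarial osteoblasts were exposed to compounds over 1 pM to 1 µM. ALP activity was read spectrophotometrically as optical density at 405 nm. Results were expressed as % ALP activity, with EC50 and Emax derived from the concentration series.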

[2] = organism: Mus musculus; assay: Stimulation of alkaline phosphatase activity in mouse calvarial osteoblasts assessed as concentration required for maximum activity after 48 hrs by spectrophotometric analysis; outline: as §1
[3] = Stimulation of alkaline phosphatase activity in mouse calvarial osteoblasts after 48 hrs by spectrophotometric analysis; outline: as §1
[4] = organism: Mus musculus; assay: Stimulation of alkaline phosphatase activity in mouse calvarial osteoblasts at 1 pM to 1 uM after 48 hrs by spectrophotometric analysis relative to nifedipine
[5] = tested on: Calvarial osteoblast; assay: Induction of osteoblastogenesis in mouse calvarial osteoblasts assessed as increase in expression of osteocalcin gene at 100 pM to 10 nM by qPCR analysis relative to control; assay type: functional
[6] = tested on: Calvarial osteoblast; assay: Induction of osteoblastogenesis in mouse calvarial osteoblasts assessed as increase in expression of ALP gene at 100 pM by qPCR analysis relative to control; assay type: functional, cell-based
[7] = tested on: Calvarial osteoblast; assay: Induction of mineralization in mouse calvarial osteoblasts assessed as increase of mineralized nodules formation measuring concentration required for maximum activity after 21 days by alizarin red-S staining based spectrophotometric analysis; assay type: functional
[8] = tested on: Calvarial osteoblast; assay: Induction of osteoblastogenesis in mouse calvarial osteoblasts assessed as increase in expression of RUNX2 gene at 100 pM by qPCR analysis relative to control; assay type: functional, cell-based
[9] = tested on: Calvarial osteoblast; assay: Induction of osteoblastogenesis in mouse calvarial osteoblasts assessed as increase in expression of ALP gene at 100 pM to 10 nM by qPCR analysis relative to control; assay type: functional
[10] = tested on: Calvarial osteoblast; assay: Induction of osteoblastogenesis in mouse calvarial osteoblasts assessed as increase in expression of COL1 gene at 100 pM to 10 nM by qPCR analysis relative to control; assay type: functional
[11] = tested on: Calvarial osteoblast; assay: Induction of osteoblastogenesis in mouse calvarial osteoblasts assessed as increase in expression of RUNX2 gene at 100 pM to 10 nM by qPCR analysis relative to control; assay type: functional
[12] = tested on: Calvarial osteoblast; assay: Induction of osteoblastogenesis in mouse calvarial osteoblasts assessed as increase in expression of BMP2 gene at 100 pM to 10 nM by qPCR analysis relative to control; assay type: functional
[13] = tested on: Calvarial osteoblast; assay: Induction of osteoblastogenesis in mouse calvarial osteoblasts assessed as increase in RUNX2 expression at 100 pM to 10 nM by Western blotting analysis; assay type: functional, cell-based
[14] = tested on: Calvarial osteoblast; assay: Induction of osteoblastogenesis in mouse calvarial osteoblasts assessed as increase in expression of osteocalcin gene at 100 pM by qPCR analysis relative to control; assay type: functional, cell-based
[15] = tested on: Calvarial osteoblast; assay: Induction of osteoblastogenesis in mouse calvarial osteoblasts assessed as increase in COL1 expression at 100 pM to 10 nM by Western blotting analysis; assay type: functional, cell-based
[16] = tested on: Calvarial osteoblast; assay: Induction of osteoblastogenesis in mouse calvarial osteoblasts assessed as increase in expression of BMP2 gene at 100 pM by qPCR analysis relative to control; assay type: functional, cell-based
[17] = tested on: Calvarial osteoblast; assay: Induction of osteoblastogenesis in mouse calvarial osteoblasts assessed as increase in BMP2 expression at 100 pM to 10 nM by Western blotting analysis; assay type: functional, cell-based
[18] = tested on: Calvarial osteoblast; assay: Induction of osteoblastogenesis in mouse calvarial osteoblasts assessed as increase in expression of COL1 gene at 100 pM by qPCR analysis relative to control; assay type: functional, cell-based
[19] = tested on: Calvarial osteoblast; assay: Induction of proliferation of mouse calvarial osteoblasts at 1 pM to 1 uM after 48 hrs; assay type: functional, cell-based
[20] = Cytotoxicity against mouse calvarial osteoblasts assessed as cell viability at 1 pM to 1 uM after 48 hrs by MTT assay; assay type: cell-based; details: calvarial osteoblast

`CCOC(=O)c1cc2cc(C3C(C(=O)OC)=C(C)NC4=C3C(=O)CC(C)(C)C4)cc(C(C)(C)C)c2oc1=O` (racemic) gave an Activity [1] of 5%, a Concentration giving maximum ALP activity [2] of 1 pM and a pEC50 [3] of 5.96.

With `CCOC(=O)c1cc2cc(C=O)cc(C(C)(C)C)c2oc1=O` the Activity [1] was “inactive”.

For `COC(=O)C1=C(C)NC2=C(C(=O)CCC2)C1c1cc(C(C)(C)C)c2oc(=O)c(C(=O)OC)cc2c1` (racemic), the Activity [1] was 14%, the Activity [4] was “inactive” and the Concentration giving maximum ALP activity [2] was 100 pM. For the same molecule, the pEC50 [3] was 5.87.

For `CCOC(=O)C1=C(C)NC(C)=C(C(=O)OCC)C1c1cc(C(C)CC)c2oc(=O)c(C(=O)OC)cc2c1` (centres undefined), the Activity [1] was 5%, the Activity [4] was “inactive” and the Concentration giving maximum ALP activity [2] was 100 pM. It also gave a pEC50 [3] of 5.94.

For `CCC(C)c1cc(C2C(C(=O)OC)=C(C)NC3=C2C(=O)CCC3)cc2cc(C(=O)OC)c(=O)oc12` (racemic), the Activity [1] was 4%, the Activity [4] was “inactive” and the Concentration giving maximum ALP activity [2] was 10000 pM. For the same molecule, the pEC50 [3] was 5.81.

In the case of `CCOC(=O)C1=C(C)NC2=C(C(=O)CC(C)(C)C2)C1c1cc(C(C)(C)C)c2oc(=O)c(C(=O)OCC)cc2c1` (racemic), the Activity [1] was 4%, the Activity [4] was “inactive” and the Concentration giving maximum ALP activity [2] was 10000 pM. It also gave a pEC50 [3] of 5.81.

For `CCOC(=O)c1cc2cc(C3C(C(=O)OC)=C(C)NC(C)=C3C(=O)OC)cc(C(C)(C)C)c2oc1=O`, the Activity [1] was 7%, the Activity [4] was “inactive” and the Concentration giving maximum ALP activity [2] was 1 pM. For the same molecule, the pEC50 [3] was 5.98.

With `CCOC(=O)C1=C(C)NC2=C(C(=O)CCC2)C1c1cc(C(C)CC)c2oc(=O)c(C(=O)OCC)cc2c1` (racemic) the Activity [1] was 35%, the Activity [4] was 14% and the Concentration giving maximum ALP activity [2] was 1 pM. For the same molecule, the pEC50 [3] was 6.00.

For `CCOC(=O)c1cc2cc(C=O)cc(C(C)CC)c2oc1=O` (centres undefined), the Activity [1] was 6%, the Activity [4] was “inactive” and the Concentration giving maximum ALP activity [2] was 10000 pM. It also gave a pEC50 [3] of 5.83.

With `CCOC(=O)c1cc2cc(C3C(C(=O)OC)=C(C)NC4=C3C(=O)CC(C)(C)C4)cc(C(C)CC)c2oc1=O` (racemic) the Activity [1] was 39%, the Activity [4] was 16% and the Concentration giving maximum ALP activity [2] was 1 pM. For the same molecule, the pEC50 [3] was 5.92.

With `CCC(C)c1cc(C2C(C(=O)OC)=C(C)NC(C)=C2C(=O)OC)cc2cc(C(=O)OC)c(=O)oc12` (centres undefined) the Activity [1] was 30%, the “fold change (FC)” value [5] was 1.5 and the Activity [6] was “Active”. For the same molecule, the “Concentration for maximum mineralization” value [7] was 1 pM, the Activity [4] was 12% and the Activity [8] was “Active”. The “fold change (FC)” value [9] was 1.5, the “fold change (FC)” value [10] was 1.5 and the “fold change (FC)” value [11] was 1.5. The “fold change (FC)” value [12] was 1.5, the Concentration giving maximum ALP activity [2] was 1 pM and the pEC50 [3] was 5.92. The Activity [13] was “Active”, the Activity [14] was “Active” and the Activity [15] was “Active”. The Activity [16] was “Active”, the Activity [17] was “Active” and the Activity [18] was “Active”. For the same molecule, the Activity [19] was “Active” and the Activity [20] was “Non-toxic”.

In the case of `COC(=O)c1cc2cc(C=O)cc(C(C)(C)C)c2oc1=O`, the Activity [1] was “inactive”.

For `CCOC(=O)C1=C(C)NC2=C(C(=O)CC(C)(C)C2)C1c1cc(C(C)CC)c2oc(=O)c(C(=O)OC)cc2c1` (racemic), the Activity [1] was 43%, the “fold change (FC)” value [5] was 1.5 and the Activity [6] was “Active”. For the same molecule, the “Concentration for maximum mineralization” value [7] was 100 pM, the Activity [4] was 17% and the Activity [8] was “Active”. The “fold change (FC)” value [9] was 1.5, the “fold change (FC)” value [10] was 1.5 and the “fold change (FC)” value [11] was 1.5. For the same molecule, the “fold change (FC)” value [12] was 1.5, the Concentration giving maximum ALP activity [2] was 1 pM and the pEC50 [3] was 6.00. The Activity [13] was “Active”, the Activity [14] was “Active” and the Activity [15] was “Active”. For the same molecule, the Activity [16] was “Active”, the Activity [17] was “Active” and the Activity [18] was “Active”. The Activity [19] was “Active” and the Activity [20] was “Non-toxic”.

With `CCOC(=O)c1cc2cc(C3C(C(=O)OC)=C(C)NC4=C3C(=O)CCC4)cc(C(C)CC)c2oc1=O` (racemic) the Activity [1] was 12%, the Activity [4] was “inactive” and the Concentration giving maximum ALP activity [2] was 100 pM. The pEC50 [3] was 5.91.

For `CCOC(=O)C1=C(C)NC(C)=C(C(=O)OCC)C1c1cc(C(C)CC)c2oc(=O)c(C(=O)OCC)cc2c1` (centres undefined), the Activity [1] was 4%, the Activity [4] was “inactive” and the Concentration giving maximum ALP activity [2] was 100 pM. The pEC50 [3] was 5.91.

In the case of `CCOC(=O)C1=C(C)NC2=C(C(=O)CCC2)C1c1cc(C(C)(C)C)c2oc(=O)c(C(=O)OC)cc2c1` (racemic), the Activity [1] was 4%, the Activity [4] was “inactive” and the Concentration giving maximum ALP activity [2] was 1 pM. It also gave a pEC50 [3] of 5.90.

With `COC(=O)C1=C(C)NC(C)=C(C(=O)OC)C1c1ccccc1[N+](=O)[O-]` [NIFEDIPINE] the Activity [1] was 25%, the “Concentration for maximum mineralization” value [7] was 10000 pM and the pEC50 [3] was 5.84. For the same molecule, the Activity [19] was “Active”.

For `CCOC(=O)c1cc2cc(C3C(C(=O)OC)=C(C)NC4=C3C(=O)CCC4)cc(C(C)(C)C)c2oc1=O` (racemic), the Activity [1] was 10%, the Activity [4] was “inactive” and the Concentration giving maximum ALP activity [2] was 1 pM. The pEC50 [3] was 5.88.

With `COC(=O)C1=C(C)NC(C)=C(C(=O)OC)C1c1cc(C(C)(C)C)c2oc(=O)c(C(=O)OC)cc2c1` the Activity [1] was “inactive”.

With `CCOC(=O)C1=C(C)NC2=C(C(=O)CC(C)(C)C2)C1c1cc(C(C)CC)c2oc(=O)c(C(=O)OCC)cc2c1` (racemic) the Activity [1] was 3%, the Activity [4] was “inactive” and the Concentration giving maximum ALP activity [2] was 100 pM. For the same molecule, the pEC50 [3] was 5.89.

In the case of `CCOC(=O)C1=C(C)NC2=C(C(=O)CCC2)C1c1cc(C(C)(C)C)c2oc(=O)c(C(=O)OCC)cc2c1` (racemic), the Activity [1] was 13%, the Concentration giving maximum ALP activity [2] was 1 pM and the pEC50 [3] was 5.87.

With `COC(=O)C1=C(C)NC2=C(C(=O)CC(C)(C)C2)C1c1cc(C(C)(C)C)c2oc(=O)c(C(=O)OC)cc2c1` (racemic) the Activity [1] was 10%, the Activity [4] was “inactive” and the Concentration giving maximum ALP activity [2] was 10000 pM. The pEC50 [3] was 5.82.

With `CCOC(=O)c1cc2cc(C3C(C(=O)OC)=C(C)NC(C)=C3C(=O)OC)cc(C(C)CC)c2oc1=O` (centres undefined) the Activity [1] was 20%, the Activity [4] was “inactive” and the Concentration giving maximum ALP activity [2] was 10000 pM. For the same molecule, the pEC50 [3] was 5.82.

In the case of `CCOC(=O)C1=C(C)NC(C)=C(C(=O)OCC)C1c1cc(C(C)(C)C)c2oc(=O)c(C(=O)OC)cc2c1`, the Activity [1] was 70%, the “fold change (FC)” value [5] was 1.5 and the Activity [6] was “Active”. For the same molecule, the “Concentration for maximum mineralization” value [7] was 100 pM, the Activity [4] was 28% and the Activity [8] was “Active”. For the same molecule, the “fold change (FC)” value [9] was 1.5, the “fold change (FC)” value [10] was 1.5 and the “fold change (FC)” value [11] was 1.5. The “fold change (FC)” value [12] was 1.5, the Concentration giving maximum ALP activity [2] was 100 pM and the pEC50 [3] was 5.96. The Activity [13] was “Active”, the Activity [14] was “Active” and the Activity [15] was “Active”. The Activity [16] was “Active”, the Activity [17] was “Active” and the Activity [18] was “Active”. For the same molecule, the Activity [19] was “Active” and the Activity [20] was “Non-toxic”.

In the case of `CCC(C)c1cc(C=O)cc2cc(C(=O)OC)c(=O)oc12` (centres undefined), the Activity [1] was “inactive”.
